Hits are enriched below; roughly 2.3% of the tested compounds scored in any of these assays.
PGC1a acetyl inh – modulators of PGC1a acetylation. U2OS PGC1a acetylation, AlphaScreen anti-acetyl-lysine; with virally co-expressed GCN5 acetyltransferase. inhibition, % at 15.6 µM. actives 0.17% (n = 350,000);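 active = every replicate shows inhibition of at least 40%; inconclusive = mean inhibition at least 40% but some replicate below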
PAX8 reporter – inhibitors of PAX8 transcriptional activity in RMG-I cells; RMG-I TPO-luciferase reporter, SteadyGlo, 24 h; AID 652154; actives 1.2% (n = 360,000); inhibition, % at 12.6 µM;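 active = mean replicate inhibition at least 60% with every replicate also reaching 60%; inconclusive = only one of the two criteria is met; inactive = mean below 60% and not all replicates reaching 60%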;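 note: luciferase light reporting Pax8 driven TPO promoter activity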
FN deposition inh – fibronectin deposition inhibition; AH1F fibroblasts, Alexa488-fibronectin deposition fluorescence, overnight; inhibition, % at 12.6 µM; actives 0.086% (n = 350,000);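 active = mean inhibition across replicates of 30% or more, regardless of how many single replicates reach that level; inconclusive = mean under 30% yet at least half of replicates reach 30%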
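Material – AH1F fibroblast monolayer, labelled fibronectin deposition · Reagent – labelled fibronectin 24 nM · Timing – 1 h adhesion, overnight exposure · Measured by – fluorescence at 485 nm excitation, 525 nm emission · Read-out – inhibition of fibronectin deposition signal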
EWS-Fli block – blocks EWS/Fli oncoprotein-driven transcription. actives 0.67% (n = 350,000). inhibition, % at 12.6 µM. A673 NR0B1-luciferase reporter, viability-normalised;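 active = mean inhibition of at least 50% after viability correction, with every replicate also passing that limit; inconclusive = mean reaches 50% but only one of two replicates passes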;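 note: firefly luciferase signal divided by Alamar Blue viability fluorescence both relative to DMSO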
Env fusion inh – HIV envelope-mediated fusion inhibition. actives 1.1% (n = 360,000). HeLa-JRFL Env/CEM21 cell fusion, luciferase. inhibition, % at 12.3 µM. AID 651610;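 active = mean replicate inhibition score of at least 50 and every replicate individually at or above 50; inconclusive = only one of the two criteria met; inactive = mean below 50 and not all replicates reaching 50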
CFTR F508del cor – CFTR F508del correction in bronchial cells | activity (quench increase), % at 7.58 µM | CFBE cells, YFP halide quenching; stimulated with forskolin plus potentiator P3; % fluorescence drop versus neutral controls | actives 0.36% (n = 350,000);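 active = mean added fluorescence quench of at least 8% versus neutral control, with both replicates also reaching 8%; inconclusive = only one of the mean or replicate conditions met; inactive = mean below 8% and not both replicates reaching 8%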;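 note: cells transiently co-express mutant CFTR-F508del with the halide-sensitive YFP; corrector assay measuring rescue of mutant channel to the surface after 24 h compound exposure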
Large screens that a line does not name were inactive; [ ] = remark or other dose.

O=C(Nc1ccc(F)cc1F)c1csc(-c2ccccc2)n1	none
CC(C)CN1CCN=C1Nc1ccccc1	none
O=C1c2cccc(NCCNCCO)c2C(=O)c2cccc(NCCNCCO)c21	EWS-Fli block 58.8, Env fusion inh 59.0 (no result: PGC1a acetyl inh)
Cc1cc(C)cc(Oc2cc(NC(=O)c3cn(C)nc3C)cc([N+](=O)[O-])c2)c1	Env fusion inh 59 (no result: PAX8 reporter, EWS-Fli block, CFTR F508del cor)
CCC(C)N(C(=O)COC(=O)c1cc([N+](=O)[O-])ccc1N)C1CCS(=O)(=O)C1 (stereo not drawn)	Env fusion inh 70 (no result: FN deposition inh, EWS-Fli block)
C(#Cc1ccccc1)C[N+]1(CC#Cc2ccccc2)CCCCC1	none
CCn1cc(S(=O)(=O)CC(=O)Nc2cc(C)on2)c2ccccc21	none (no result: PAX8 reporter, EWS-Fli block, CFTR F508del cor)
C[C@@H]1CCCCO[C@H](CN(C)Cc2ccc(C(F)(F)F)cc2)[C@H](C)CN([C@H](C)CO)C(=O)c2cc(NS(=O)(=O)c3ccc(Cl)cc3)ccc2O1	PAX8 reporter 99, Env fusion inh inconclusive
CC(=O)NC(c1ccc(Cl)cc1)c1ccc2cccnc2c1O (stereo not drawn)	PAX8 reporter 95, CFTR F508del cor 12
Cc1ccc(C(=O)OCC(=O)NC(C)c2ccccc2)s1 (stereo not drawn)	none
CCC[N+]1(CC#CCC(c2ccccc2)c2ccccc2)CCCCC1	PAX8 reporter inconclusive, Env fusion inh 74.2 (no result: CFTR F508del cor)
O=[N+]([O-])c1ccc(C2CCCC/C2=N/OCc2ccc(F)cc2)c([N+](=O)[O-])c1 (stereo not drawn)	Env fusion inh 65 (no result: PAX8 reporter, FN deposition inh, EWS-Fli block, CFTR F508del cor)
COc1cc(/C=C/C(=O)c2ccc([N+](=O)[O-])o2)ccc1O	EWS-Fli block 55.3 (no result: PGC1a acetyl inh)
COc1cc(/C=N/NC(=O)C23CC4CC(CC(C4)C2)C3)cc(Br)c1O	PAX8 reporter 67 (no result: CFTR F508del cor)
Cc1cc(NC(=O)CS(=O)(=O)c2cn(Cc3ccc(F)cc3)c3ccccc23)no1	Env fusion inh 79.3
CN1/C(=C\C(=S)Nc2ccccc2)C(C)(C)c2ccccc21	Env fusion inh 53
C[C@H](CO)N1C[C@H](C)[C@H](CN(C)C(=O)CN2CCOCC2)Oc2cc(C#Cc3cccc(F)c3)ccc2S1(=O)=O	none (no result: PAX8 reporter)
O=C(NC1CCCN(Cc2ccc(Cl)cc2)C1)c1ccccc1C(F)(F)F (stereo not drawn)	PGC1a acetyl inh 47
COc1cc(/C=N/NC(N)=S)cc(Br)c1OCc1ccccc1F	PAX8 reporter 70 (no result: PGC1a acetyl inh, EWS-Fli block, CFTR F508del cor)
CCOC(=O)c1cccc(NC(=O)c2ccc(N(C)C)cc2)c1	EWS-Fli block 76 (no result: PGC1a acetyl inh, CFTR F508del cor)
CO[C@H]1CN(C)C(=O)c2cc(NC(=O)c3ccc(Oc4ccccc4)cc3)ccc2OC[C@@H](C)NC[C@@H]1C	none
CO[C@@H]1CN(C)C(=O)c2cc(NC(=O)c3ccccc3)ccc2OC[C@H](C)NC[C@@H]1C	none
O=C(NC1CCCCC1)C(c1cccs1)N(Cc1cccs1)C(=O)c1cccs1 (stereo not drawn)	Env fusion inh 94 (no result: EWS-Fli block, CFTR F508del cor)
CC(C)NC(=O)N[C@H]1C=C[C@@H](CC(=O)NCCCN(C)C)O[C@H]1CO	none
C[C@@H]1CN([C@@H](C)CO)C(=O)Cc2cc(NC(=O)CCCCCC(=O)Nc3ccccc3N)ccc2O[C@H]1CN(C)CC1CC1	none (no result: FN deposition inh, Env fusion inh)
CN(C)CC(=O)N1CCCCN2[C@H](C1)[C@@H](c1ccc(-c3cccc(C(=O)N(C)C)c3)cc1)[C@@H]2CO	none (no result: FN deposition inh, Env fusion inh)
COc1cc(/C=C/c2ccc3c(Br)cc(Br)c(O)c3n2)ccc1O	PAX8 reporter 73
C[C@@H]1CCCCO[C@@H](CN(C)S(=O)(=O)c2cccs2)[C@@H](C)CN([C@H](C)CO)C(=O)c2cc(NC(=O)NC3CCCCC3)ccc2O1	none (no result: FN deposition inh)
O=C(c1cccnc1)N1CC[C@@H]2[C@H](CO)Nc3ccc(C4=CCCCC4)cc3[C@@H]21	CFTR F508del cor 8.1 (no result: PAX8 reporter, EWS-Fli block, Env fusion inh)
Cc1ccc(N/C=C/C(=O)c2cccs2)cc1	EWS-Fli block 59
Nc1nc(NCc2ccccc2)nc(NCCO)c1[N+](=O)[O-]	Env fusion inh 63
C[C@@H]1CCCCO[C@@H](CN(C)C(=O)Cc2ccccc2)[C@H](C)CN([C@H](C)CO)C(=O)c2cc(NC(=O)CCC(F)(F)F)ccc2O1	none
CCOC(=O)c1cccc(NC(=O)CSc2nc3cccnc3n2C)c1	Env fusion inh 62 (no result: EWS-Fli block, CFTR F508del cor)
COc1cccc(S(=O)(=O)N2CCCCN3[C@H](CO)[C@@H](c4ccc(C#CC(C)C)cc4)[C@@H]3C2)c1	none (no result: FN deposition inh, Env fusion inh)
O=C1C=CCCN1C(=O)/C=C/c1cccc(C(F)(F)F)c1	PGC1a acetyl inh 78, EWS-Fli block 62 (no result: FN deposition inh)
COc1cccc(C(=O)Nc2ccc3c(c2)C(=O)N(C)[C@@H]2CC[C@H](CC(=O)NCC(F)(F)F)O[C@@H]2CO3)c1	none
Cc1cc(C(=O)Nc2cccc3c2O[C@H](CN(C)C(=O)Nc2ccc(F)cc2)[C@H](C)CN([C@H](C)CO)C3=O)n(C)n1	none (no result: FN deposition inh, Env fusion inh)
Cc1ccc(NC(=O)CSc2nc(-c3ccco3)cc(C(F)(F)F)n2)cc1C	Env fusion inh 56 (no result: PGC1a acetyl inh, PAX8 reporter, EWS-Fli block, CFTR F508del cor)
Cc1cc(C)cc(-n2c(SC(C)C(=O)NCc3ccc4c(c3)OCO4)nc3ccccc3c2=O)c1 (stereo not drawn)	Env fusion inh 64 (no result: PGC1a acetyl inh, CFTR F508del cor)
NC1(C#Cc2ccc3c(=O)c4ccccc4sc3c2)CCCCC1	none
CCN(CC)c1ccc(NC(=O)CCCCCN2C(=O)c3ccccc3C2=O)cc1	none (no result: PGC1a acetyl inh, PAX8 reporter, EWS-Fli block, CFTR F508del cor)
C[C@@H]1CCCCO[C@H](CN(C)C(=O)Nc2ccc(F)cc2)[C@H](C)CN([C@@H](C)CO)C(=O)c2cc(NC(=O)CCCN(C)C)ccc2O1	none (no result: FN deposition inh)
C[C@@H]1CCCCO[C@@H](CN(C)Cc2ccc(C(F)(F)F)cc2)[C@@H](C)CN([C@H](C)CO)C(=O)c2cc(NC(=O)Nc3ccc4c(c3)OCO4)ccc2O1	none (no result: FN deposition inh)
O=C(CSc1nnc(Cc2ccccc2)n1Cc1ccco1)NC12CC3CC(CC(C3)C1)C2	Env fusion inh 58 (no result: PAX8 reporter, FN deposition inh, EWS-Fli block, CFTR F508del cor)
COc1ccc(NC(=O)Nc2ccc3c(c2)C(=O)N([C@H](C)CO)C[C@H](C)[C@@H](CN(C)S(=O)(=O)c2ccc(OC)cc2)O3)cc1	none
